Series [1] can be described thus: Cytotoxicity against human HepG2 cells after 24 hrs by MTT assay. It is filed as cell-based. Put shortly:
(§1)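 Cells were grown to about 80% confluence (HepG2 in BME, MDBK in EMEM, each with 10% FBS). They were seeded at 2.5 x10^4 per well and rested 24 hr, then exposed 24 hr to compound at 100–0.01 µM (1.25% DMSO). Controls were DMSO and 1% Triton X-100. Viability was read by MTT, and CC50 came from dose-response curves run in triplicate.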

The nature of series [2]: Cytotoxicity against MDBK cells after 24 hrs by MTT assay. It is filed as cell-based, Bos taurus. The settings on record: cattle. The method in brief: as §1
In general terms: Tetrazolium dyes change colour on reduction, which living cells bring about.

Series [3] concerns Schistosoma mansoni. Description: Antischistosomal activity against schistosomula of Schistosoma mansoni assessed as effect on parasite phenotype by throughput high content image analysis. It is filed as functional, organism-based. Put shortly: (§2)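 Puerto Rican (NMRI) strain cercariae were mechanically transformed to schistosomula. About 120 larvae were co-cultured with compound for 72 hr at 37 °C, 5% CO2, at 0.625% DMSO final. Controls were DMSO and auranofin. Motility and phenotype were scored by automated image analysis, with a hit threshold of ≤-0.15 (phenotype) and ≤-0.35 (motility) in ≥70% of larvae. Runs were in duplicate, and IC50 was estimated from dose-response curves.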

Series [4] has as its system Schistosoma mansoni. As to the kind of experiment: Antischistosomal activity against schistosomula of Schistosoma mansoni assessed as effect on parasite motility by throughput high content image analysis. It is filed as functional, organism-based. Put shortly:
as §2

Drawing on ChEMBL document CHEMBL4152233, “Design, synthesis and anthelmintic activity of 7-keto-sempervirol analogues” (Eur J Med Chem, 2018), this text covers CC50 and IC50 for 16 compounds.

As a reminder, the CC50 is the concentration that lowers cell viability or growth by half. A low value points to greater toxicity to the cells. The IC50 is the concentration that gives 50% inhibition. Consider `COc1cccc(CC(O)C2=C(C)CCCC2(C)C)c1` (centres undefined), for which the CC50 at 24 h in series [1] and in series [2] was > 100 µM each time. For the same compound, the IC50 in the series with Schistosoma mansoni [3] stood at 39.9 µM; in the series with Schistosoma mansoni [4], 23.5 µM.
For the compound `COc1cccc(CC/C=C(\C)CCC=C(C)C)c1`, the CC50 at 24 h in series [1] and in series [2] was > 100 µM throughout. The IC50 with Schistosoma mansoni [3] was 43.9 µM; in the series on Schistosoma mansoni [4], 27.1 µM.
Consider `CC1=C(C(O)Cc2ccccc2)C(C)(C)CCC1` (centres undefined), for which the CC50 at 24 h in series [1] and in series [2] was > 100 µM in each case. Also, the half-maximal inhibitory concentration (IC50) is 43.6 µM in the series with Schistosoma mansoni [3] and 21.5 µM with Schistosoma mansoni [4].
For the compound `CC(C)=CCC/C(C)=C/CCc1ccccc1`, the CC50 at 24 h in series [1] and in series [2] was > 100 µM throughout. Further, the IC50 with Schistosoma mansoni [3] and in the series on Schistosoma mansoni [4] was 43.8 µM in each case.
`CC1=C(C(O)Cc2ccc(C(C)C)cc2)C(C)(C)CCC1` (centres undefined): the CC50 at 24 h in series [1] and in series [2] was > 100 µM each time. The values for the IC50 in the series on Schistosoma mansoni [3] and with Schistosoma mansoni [4] were 39.9 µM and 27.3 µM, respectively.
Turning to `COc1ccc(CC/C=C(\C)CCC=C(C)C)cc1`, the CC50 at 24 h in series [1] and in series [2] was > 100 µM each time. Besides, the IC50 in the series with Schistosoma mansoni [3] came out at 39.4 µM; with Schistosoma mansoni [4], 40.1 µM.
Take `COc1ccc2c(c1)[C@@]1(C)CCCC(C)(C)[C@H]1C(=O)C2=O` (relative stereo): the CC50 at 24 h in series [1] and in series [2] was > 100 µM each time. The IC50 turned out to be 43.7 µM with Schistosoma mansoni [3] and 26.5 µM with Schistosoma mansoni [4].
`COc1ccc2c(c1)C(=O)C[C@H]1C(C)(C)CCC[C@]21C` (relative stereo): the CC50 at 24 h in series [1] and in series [2] was > 100 µM in each case. Further, the IC50 was determined as 28.6 µM with Schistosoma mansoni [3] and 17.6 µM with Schistosoma mansoni [4].
Turning to `CC1=C(C(=O)Cc2ccccc2)C(C)(C)CCC1`, the CC50 at 24 h in series [1] and in series [2] was > 100 µM in each case. In addition, the IC50 in the series on Schistosoma mansoni [3] was 43.8 µM; in the series on Schistosoma mansoni [4], 26 µM.
`COc1ccc(CC(O)C2=C(C)CCCC2(C)C)cc1` (centres undefined): the CC50 at 24 h in series [1] and in series [2] was > 100 µM throughout. In addition, the 50% inhibitory concentration (IC50) stood at 42.5 µM in the series with Schistosoma mansoni [3] and 26.4 µM with Schistosoma mansoni [4].
For `CC1=C(C(O)Cc2ccc(C(C)(C)C)cc2)C(C)(C)CCC1` (centres undefined), the CC50 at 24 h in series [1] and in series [2] was > 100 µM throughout. In addition, the IC50 came to 40.2 µM in the series on Schistosoma mansoni [3] and 25.6 µM in the series on Schistosoma mansoni [4].
Consider `COc1cc(CC(=O)C2=C(C)CCCC2(C)C)cc(OC)c1OC`, for which the CC50 at 24 h in series [1] and in series [2] was > 100 µM in each case. For the same compound, the figures for the IC50 in the series on Schistosoma mansoni [3] and with Schistosoma mansoni [4] were 43.7 µM and 27.2 µM, respectively.
`COc1cccc(CC(=O)C2=C(C)CCCC2(C)C)c1`: the CC50 at 24 h in series [1] and in series [2] was > 100 µM each time. Further, the figures for the IC50 in the series on Schistosoma mansoni [3] and in the series on Schistosoma mansoni [4] were 41.4 µM and 28.1 µM, respectively.
Regarding `CC1=C(C(=O)Cc2ccc(C(C)(C)C)cc2)C(C)(C)CCC1`, the CC50 at 24 h in series [1] and in series [2] was > 100 µM in each case. For the same compound, the IC50 with Schistosoma mansoni [3] was 28 µM; in the series on Schistosoma mansoni [4], 18.9 µM.
Regarding `COc1cc(CC(O)C2=C(C)CCCC2(C)C)cc(OC)c1OC` (centres undefined), the CC50 at 24 h in series [1] and in series [2] was > 100 µM each time. Besides, the IC50 is 43.8 µM with Schistosoma mansoni [3] and 43.6 µM with Schistosoma mansoni [4].
Consider `COc1ccc2c(c1)[C@@]1(C)CCCC(C)(C)[C@@H]1CC2` (relative stereo), for which the CC50 at 24 h in series [1] and in series [2] was > 100 µM each time. Also, the IC50 with Schistosoma mansoni [3] came out at 44.1 µM; in the series on Schistosoma mansoni [4], 26.6 µM.
